Our source for the Activity values is ChEMBL document CHEMBL1800047, “Design and synthesis of cyclic sulfonamides and sulfamates as new calcium sensing receptor agonists” (Bioorg Med Chem Lett, 2010).

Where a chain is given by its changes, count along the chain named.

What all share (assay type): functional, cell-based
The target of experiment [1] is T1, Extracellular calcium-sensing receptor (Rattus norvegicus) (UniProt P48442).
T1 sequence (whole entry): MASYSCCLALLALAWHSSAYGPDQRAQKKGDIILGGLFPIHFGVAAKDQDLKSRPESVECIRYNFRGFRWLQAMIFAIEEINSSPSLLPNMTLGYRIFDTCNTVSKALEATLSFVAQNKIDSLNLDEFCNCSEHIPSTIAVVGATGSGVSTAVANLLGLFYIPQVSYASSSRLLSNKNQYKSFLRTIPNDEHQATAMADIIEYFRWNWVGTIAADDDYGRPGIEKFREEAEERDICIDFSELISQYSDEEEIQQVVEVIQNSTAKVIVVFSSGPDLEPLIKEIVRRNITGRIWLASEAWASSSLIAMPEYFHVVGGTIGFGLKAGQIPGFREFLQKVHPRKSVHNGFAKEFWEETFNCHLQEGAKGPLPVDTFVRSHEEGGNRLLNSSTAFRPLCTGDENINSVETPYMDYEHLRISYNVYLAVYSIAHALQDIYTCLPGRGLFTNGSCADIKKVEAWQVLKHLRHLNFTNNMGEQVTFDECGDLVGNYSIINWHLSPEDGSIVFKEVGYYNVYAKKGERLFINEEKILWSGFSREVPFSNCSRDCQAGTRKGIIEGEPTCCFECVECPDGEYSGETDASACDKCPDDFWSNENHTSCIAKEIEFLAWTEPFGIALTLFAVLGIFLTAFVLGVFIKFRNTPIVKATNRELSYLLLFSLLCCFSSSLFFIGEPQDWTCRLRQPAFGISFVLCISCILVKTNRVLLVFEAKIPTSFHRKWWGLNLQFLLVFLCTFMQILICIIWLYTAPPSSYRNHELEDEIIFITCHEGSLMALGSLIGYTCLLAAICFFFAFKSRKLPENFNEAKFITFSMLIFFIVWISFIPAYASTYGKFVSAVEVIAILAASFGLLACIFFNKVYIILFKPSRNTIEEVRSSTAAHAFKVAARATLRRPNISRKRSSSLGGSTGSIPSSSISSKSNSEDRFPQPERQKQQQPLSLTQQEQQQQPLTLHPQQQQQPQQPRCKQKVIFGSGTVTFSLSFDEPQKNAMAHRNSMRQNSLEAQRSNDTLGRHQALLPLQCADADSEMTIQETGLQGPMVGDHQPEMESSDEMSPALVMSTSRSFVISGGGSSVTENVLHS
The experiment is described as follows: Agonist activity at rat CaSR expressed in CHO cells assessed as increase of calcium-induced inositol phosphate accumulation at 10 uM after 24 hrs by HTRF assay relative to calcium. A digest of the protocol:
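CHO cells stably expressing rat brain CaSR are grown in Ham's F-12 (0.3 mM Ca²⁺, 0.6 mM Mg²⁺) and seeded at 4 × 10⁴ cells/well. IP-One HTRF runs 24 h later: 10 min preincubation at 37 °C, then 10 µM compound (from 10 mM DMSO stock) with 3 mM Ca²⁺, 30 min at 37 °C. Values are % of 10 mM Ca²⁺ stimulation, mean with S.E.M.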

Experiment [2] concerns T2, Extracellular calcium-sensing receptor (Homo sapiens), P41180 [E837A].
T2 sequence (whole entry): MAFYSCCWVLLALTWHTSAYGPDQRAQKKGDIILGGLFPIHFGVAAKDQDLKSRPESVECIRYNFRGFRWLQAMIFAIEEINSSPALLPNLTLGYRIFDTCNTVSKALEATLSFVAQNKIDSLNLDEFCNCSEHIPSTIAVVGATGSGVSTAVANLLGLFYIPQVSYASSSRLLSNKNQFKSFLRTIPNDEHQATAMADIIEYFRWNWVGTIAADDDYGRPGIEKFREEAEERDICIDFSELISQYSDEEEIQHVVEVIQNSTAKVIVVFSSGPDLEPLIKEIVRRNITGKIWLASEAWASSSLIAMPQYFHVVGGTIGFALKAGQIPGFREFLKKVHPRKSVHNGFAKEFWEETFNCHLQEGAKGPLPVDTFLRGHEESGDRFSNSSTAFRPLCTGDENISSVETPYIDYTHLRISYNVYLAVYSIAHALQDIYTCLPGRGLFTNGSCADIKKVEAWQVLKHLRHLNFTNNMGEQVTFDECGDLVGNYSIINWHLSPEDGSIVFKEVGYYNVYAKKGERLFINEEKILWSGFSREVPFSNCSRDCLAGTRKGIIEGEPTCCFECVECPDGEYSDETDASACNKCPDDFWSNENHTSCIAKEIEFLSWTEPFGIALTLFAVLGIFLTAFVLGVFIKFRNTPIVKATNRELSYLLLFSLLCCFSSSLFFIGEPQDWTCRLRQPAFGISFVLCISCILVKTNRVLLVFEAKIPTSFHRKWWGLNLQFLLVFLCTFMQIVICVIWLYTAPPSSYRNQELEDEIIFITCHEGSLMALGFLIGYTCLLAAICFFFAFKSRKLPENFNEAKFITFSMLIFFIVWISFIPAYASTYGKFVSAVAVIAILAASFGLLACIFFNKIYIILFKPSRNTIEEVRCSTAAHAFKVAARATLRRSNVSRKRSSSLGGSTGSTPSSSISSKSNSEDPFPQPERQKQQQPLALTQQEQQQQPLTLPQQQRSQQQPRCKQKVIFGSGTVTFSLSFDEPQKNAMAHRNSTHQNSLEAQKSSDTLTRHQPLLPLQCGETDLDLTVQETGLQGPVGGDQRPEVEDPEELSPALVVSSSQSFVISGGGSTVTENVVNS
The experiment is described as follows: Agonist activity at human CaSR E837A mutant expressed in HEK293 cells assessed as increase of calcium-induced inositol phosphate accumulation at 10 uM after 48 hrs by HTRF assay relative to calcium. The procedure, abridged: (§1)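 Wild-type or E837A mutant hCaSR (pcDNA3) transiently transfected into HEK293 cells (10⁷ cells, electroporation). Cells are plated on poly-D-lysine and assayed 48 h later. The assay uses a 10 min preincubation at 37 °C, then compound plus 3 mM Ca²⁺ for 30 min at 37 °C. IP-One HTRF read-out is 620/665 nm after 337 nm excitation. Values are % of 10 mM Ca²⁺ response, mean with S.E.M.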
Background: Time-resolved FRET reads energy transfer from a long-lived donor to a nearby acceptor.

In experiment [3] the target is T3, Extracellular calcium-sensing receptor (Homo sapiens) (UniProt P41180).
T3 sequence (whole entry): T2 sequence (whole entry) with A837E, Q1011E
The experiment is described as follows: Agonist activity at human CaSR expressed in HEK293 cells assessed as increase of calcium-induced inositol phosphate accumulation at 10 uM after 48 hrs by HTRF assay relative to calcium. A digest of the protocol:
as §1

As for `C[C@@H](NC[C@@H]1NS(=O)(=O)c2ccccc2-c2ccccc21)c1cccc2ccccc12`, the Activity in experiment [1] amounted to 19%.
Same read-out and setting: as for `C[C@@H](NC[C@H]1NS(=O)(=O)c2ccccc2-c2ccccc21)c1cccc2ccccc12`, the figure is 29%.
As to `C[C@@H](NCc1cc2ccccc2[nH]1)c1cccc2ccccc12`, the Activity in experiment [2] is 41%; in experiment [1] it was 95%; in experiment [3], 94%.
With `C[C@@H](N[C@@H]1CNS(=O)(=O)c2ccccc21)c1cccc2ccccc12`, the Activity in experiment [1] is 13%.
The same measure, in the same setting: then `C[C@@H](N[C@H]1CNS(=O)(=O)c2ccccc21)c1cccc2ccccc12`, with 30%.
On to `C[C@@H](NC1CNS(=O)(=O)Oc2ccccc2C1)c1cccc2ccccc12` (single isomer, unassigned; diastereomer 1), for which the Activity worked out at 1% in experiment [2], 67% in experiment [1] and 67% in experiment [3].
As for `C[C@@H](NCC1CCc2ccccc2S(=O)(=O)N1)c1cccc2ccccc12` (single isomer, unassigned; diastereomer 1), the Activity was determined as 3% in experiment [2], 75% in experiment [1] and 70% in experiment [3].
As for `C[C@@H](NCC1Cc2ccccc2OS(=O)(=O)N1)c1cccc2ccccc12` (single isomer, unassigned; diastereomer 1), the Activity in experiment [2] was 51%; in experiment [1], 85%; in experiment [3], 75%.
On the same counts, the results for `C[C@@H](NCC1Cc2ccccc2S(=O)(=O)N1)c1cccc2ccccc12` (single isomer, unassigned; diastereomer 1) are 22%, 71% and 73%.
Turning to `C[C@@H](NCC1NS(=O)(=O)c2ccccc21)c1cccc2ccccc12` (single isomer, unassigned; diastereomer 1), the Activity in experiment [2] was 11%; in experiment [1], 57%; in experiment [3] it was 58%.
Regarding `C[C@@H](NC1CNS(=O)(=O)Oc2ccccc2C1)c1cccc2ccccc12` (single isomer, unassigned; diastereomer 2), the values for the Activity in experiment [2], in experiment [1] and in experiment [3] were 1%, 17% and 2%, respectively.
Consider `C[C@@H](NCC1CCc2ccccc2S(=O)(=O)N1)c1cccc2ccccc12` (single isomer, unassigned; diastereomer 2), for which the Activity is 1% in experiment [2], 37% in experiment [1] and 40% in experiment [3].
`C[C@@H](NCC1Cc2ccccc2OS(=O)(=O)N1)c1cccc2ccccc12` (single isomer, unassigned; diastereomer 2): the Activity in experiment [2] stood at 27%; in experiment [1], 76%; in experiment [3], 65%.
The corresponding values for `C[C@@H](NCC1Cc2ccccc2S(=O)(=O)N1)c1cccc2ccccc12` (single isomer, unassigned; diastereomer 2) are 10%, 69% and 64%.
As to `C[C@@H](NCC1NS(=O)(=O)c2ccccc21)c1cccc2ccccc12` (single isomer, unassigned; diastereomer 2), the Activity in experiment [2] turned out to be 11%; in experiment [1], 39%; in experiment [3], 51%.
